ChEMBL document CHEMBL1138298, “Synthesis and evaluation of 7H-8,9-dihydropyrano[2,3-c]imidazo[1,2-a]pyridines as potassium-competitive acid blockers” (J Med Chem, 2007)
The source made the active and inactive calls. The calls are words filed in the database; no cut-off is given here.

system: not listed separately; assay: Dissociation constant, pKa of the compound; type: physicochemical; settings: not given
Method in brief: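 Potentiometric cosolvent titration in 0.15 mol/L KCl, pH 2.0-11.0, 25 °C, methanol as cosolvent in varying portions; titrants 0.5 mol/L KOH and HCl.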

| SMILES | pKa |
| --- | --- |
| Cc1ccccc1C1CCc2c(C(=O)N(C)C)cn3c(C)c(C)nc3c2O1 (racemic) | 6.74 |
| CON(C)C(=O)c1cn2c(C)c(C)nc2c2c1CCC(c1ccccc1)O2 (racemic) | 6.49 |

Now from value to compound:

| pKa | SMILES |
| --- | --- |
| 4.68 | Cc1nc2c3c(c(C(=O)N(C)C)cn2c1Br)CCC(c1ccccc1)O3 (racemic) |
| 6.74 | Cc1nc2c3c(c(C(=O)N(C)C)cn2c1C)CCC(c1ccc(F)cc1)O3 (racemic) |
| 6.59 | Cc1nc2c3c(c(C(=O)Nc4ccccc4)cn2c1C)CCC(c1ccccc1)O3 (racemic) |
| 6.74 | CNC(=O)c1cn2c(C)c(C)nc2c2c1CCC(c1ccccc1)O2 (racemic) |

target: not listed separately; assay: Inhibition of H+/K+ ATPase in hog gastric mucosa; type: tissue-based, Sus scrofa; settings: not given
Method in brief: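 Hog gastric mucosa H+/K+-ATPase (0.5-1 µg/100 µL, with nigericin 1:1) in 4 mM Pipes/8 mM Tris pH 7.4, 0.25 M sucrose, 1 mM MgCl2, stimulated by 1 mM KCl. Compound 1e-4 to 1e-9 M final from DMSO stocks. Started with 1 mM Na-ATP, 30 min room temperature. Phosphate read by malachite green at 680 nm after 15 min.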

| SMILES | pIC50 |
| --- | --- |
| Cc1nc2c3c(c(C(=O)N(C)C)cn2c1CO)CC[C@H](c1ccccc1)O3 | 4.2 |
| Cc1ccccc1[C@@H]1CCc2c(C(=O)N(C)C)cn3c(C)c(C)nc3c2O1 | 6.3 |
| Cc1nc2c3c(c(C(=O)N4CCCC4)cn2c1C)CC[C@@H](c1ccccc1)O3 | 6.4 |
| Cc1nc2c3c(c(C(=O)N(C)C)cn2c1C)CC[C@H](c1ccc(F)cc1)O3 | 5.7 |
| Cc1nc2c3c(c(C(=O)N(C)C)cn2c1C)CC[C@@H](c1ccc(F)cc1)O3 | 6.5 |
| Cc1nc2c3c(c(C(=O)N(C)C)cn2c1Br)CC[C@@H](c1ccccc1)O3 | 5 |
| CCc1c(C)nc2c3c(c(C(=O)N(C)C)cn12)CC[C@@H](c1ccccc1)O3 | 5.5 |
| Cc1nc2c3c(c(C(=O)N(C)C)cn2c1C)CC[C@@H](c1ccccc1F)O3 | 6.3 |
| Cc1nc2c3c(c(C(=O)NC4CC4)cn2c1C)CC[C@@H](c1ccccc1)O3 | 5.7 |
| Cc1nc2c3c(c(C(=O)N(C)C)cn2c1C)CC[C@@H](c1ccccc1)O3 | 6.8 |
| Cc1nc2c3c(c(C(=O)N4CCC4)cn2c1C)CC[C@@H](c1ccccc1)O3 | 6.4 |
| CC(=O)c1c(C)nc2c3c(c(C(=O)N(C)C)cn12)CC[C@@H](c1ccccc1)O3 | < 4 |
| Cc1ccccc1C1CCc2c(C(=O)N(C)C)cn3c(C)c(C)nc3c2O1 (racemic) | 6.2 |
| CON(C)C(=O)c1cn2c(C)c(C)nc2c2c1CCC(c1ccccc1)O2 (racemic) | 5.8 |
| Cc1nc2c3c(c(C4=NCCO4)cn2c1C)CCC(c1ccccc1)O3 (racemic) | 6 |

The next lines start with the values.

| pIC50 | SMILES |
| --- | --- |
| 5.8 | Cc1nc2c3c(c(C(=O)N(C)C)cn2c1CO)CC[C@@H](c1ccccc1)O3 |
| 6.1 | Cc1ccccc1[C@H]1CCc2c(C(=O)N(C)C)cn3c(C)c(C)nc3c2O1 |
| 5.6 | CON(C)C(=O)c1cn2c(C)c(C)nc2c2c1CC[C@@H](c1ccccc1)O2 |
| 4.9 | Cc1nc2c3c(c(C(=O)N(C)C)cn2c1Br)CCC(c1ccccc1)O3 (racemic) |
| 6.2 | Cc1nc2c3c(c(C(=O)N(C)C)cn2c1C)CCC(c1ccc(F)cc1)O3 (racemic) |
| 5.5 | Cc1nc2c3c(c(C(=O)Nc4ccccc4)cn2c1C)CCC(c1ccccc1)O3 (racemic) |
| 5.6 | CNC(=O)c1cn2c(C)c(C)nc2c2c1CCC(c1ccccc1)O2 (racemic) |

system: Rattus norvegicus; assay: Inhibition of pentagastrin-stimulated acid secretion in intraduodenally dosed perfused Ghosh Schild rat stomach; type: functional; settings: intraduodenal
Method in brief: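 Anaesthetised rat with perfused stomach: 37 °C saline at 0.5 mL/min. Effluent titrated to pH 7 with 0.01 N NaOH in 15-min fractions. Secretion driven by continuous iv pentagastrin, 1 µg/kg (1.65 mL/h). Compound given intraduodenally in 2.5 mL/kg volume 60 min after infusion start. Body temperature held at 37.8-38 °C.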

| SMILES | ED50 |
| --- | --- |
| Cc1nc2c3c(c(C(N)=O)cn2c1C)CC[C@@H](c1ccccc1)O3 | 1 µmol/kg |
| Cc1nc2c3c(c(C(=O)N(C)C)cn2c1CO)CC[C@@H](c1ccccc1)O3 | 5 µmol/kg |
| Cc1nc2c3c(c(C(=O)N(C)C)cn2c1CO)CC[C@H](c1ccccc1)O3 | > 6 µmol/kg |
| Cc1ccccc1[C@@H]1CCc2c(C(=O)N(C)C)cn3c(C)c(C)nc3c2O1 | 0.4 µmol/kg |
| Cc1ccccc1[C@H]1CCc2c(C(=O)N(C)C)cn3c(C)c(C)nc3c2O1 | 1.3 µmol/kg |
| CON(C)C(=O)c1cn2c(C)c(C)nc2c2c1CC[C@@H](c1ccccc1)O2 | 0.4 µmol/kg |
| Cc1nc2c3c(c(C(=O)N4CCCC4)cn2c1C)CC[C@@H](c1ccccc1)O3 | 1 µmol/kg |
| Cc1nc2c3c(c(C(=O)N(C)C)cn2c1C)CC[C@H](c1ccc(F)cc1)O3 | 1.5 µmol/kg |
| Cc1nc2c3c(c(C(=O)N(C)C)cn2c1C)CC[C@@H](c1ccc(F)cc1)O3 | 0.25 µmol/kg |
| Cc1nc2c3c(c(C(=O)N(C)C)cn2c1Br)CC[C@@H](c1ccccc1)O3 | 1.5 µmol/kg |
| CCc1c(C)nc2c3c(c(C(=O)N(C)C)cn12)CC[C@@H](c1ccccc1)O3 | 1.2 µmol/kg |
| Cc1nc2c3c(c(C(=O)N(C)C)cn2c1C)CC[C@@H](c1ccccc1F)O3 | 0.2 µmol/kg |
| Cc1nc2c3c(c(C(=O)NC4CC4)cn2c1C)CC[C@@H](c1ccccc1)O3 | 0.25 µmol/kg |
| Cc1nc2c3c(c(C(=O)N(C)C)cn2c1C)CC[C@@H](c1ccccc1)O3 | 0.22 µmol/kg |
| Cc1nc2c3c(c(C(=O)N4CCC4)cn2c1C)CC[C@@H](c1ccccc1)O3 | 0.2 µmol/kg |
| CC(=O)c1c(C)nc2c3c(c(C(=O)N(C)C)cn12)CC[C@@H](c1ccccc1)O3 | 0.1 µmol/kg |
| Cc1nc2c3c(c(C(=O)N(C)C)cn2c1Br)CCC(c1ccccc1)O3 (racemic) | 1 µmol/kg |
| Cc1ccccc1C1CCc2c(C(=O)N(C)C)cn3c(C)c(C)nc3c2O1 (racemic) | 0.4 µmol/kg |
| Cc1nc2c3c(c(C(=O)N(C)C)cn2c1C)CCC(c1ccc(F)cc1)O3 (racemic) | 0.35 µmol/kg |
| Cc1nc2c3c(c(C(=O)Nc4ccccc4)cn2c1C)CCC(c1ccccc1)O3 (racemic) | 0.3 µmol/kg |
| CNC(=O)c1cn2c(C)c(C)nc2c2c1CCC(c1ccccc1)O2 (racemic) | 0.6 µmol/kg |
| CON(C)C(=O)c1cn2c(C)c(C)nc2c2c1CCC(c1ccccc1)O2 (racemic) | 0.4 µmol/kg |
| Cc1nc2c3c(c(C4=NCCO4)cn2c1C)CCC(c1ccccc1)O3 (racemic) | 2 µmol/kg |

system: Gastric gland; assay: Inhibition of acid secretion in rabbit intact gastric glands assessed as […] accumulation; type: functional, tissue-based; settings: Oryctolagus cuniculus
Method in brief: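 Isolated gastric glands in Krebs-Henseleit with 2 mg/mL rabbit serum albumin and 2 mg/mL glucose. Incubated 30 min at 37 °C, shaking, with 0.125 µM 14C-aminopyrine at pH 7.4, stimulated by 1 mM dibutyryl cAMP, inhibitor 3 nM-100 µM. Stopped by centrifugation. Accumulation taken from pellet/supernatant radioactivity ratio. IC50 from fitted inhibition equation.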

| SMILES | IC50 | Activity |
| --- | --- | --- |
| Cc1nc2c3c(c(C(N)=O)cn2c1C)CC[C@@H](c1ccccc1)O3 | 1580 nM | – |
| Cc1nc2c3c(c(C(=O)N(C)C)cn2c1CO)CC[C@H](c1ccccc1)O3 | – | inactive |
| Cc1ccccc1[C@@H]1CCc2c(C(=O)N(C)C)cn3c(C)c(C)nc3c2O1 | 251 nM | – |
| Cc1nc2c3c(c(C(=O)N4CCCC4)cn2c1C)CC[C@@H](c1ccccc1)O3 | 200 nM | – |
| Cc1nc2c3c(c(C(=O)N(C)C)cn2c1C)CC[C@H](c1ccc(F)cc1)O3 | 1000 nM | – |
| Cc1nc2c3c(c(C(=O)N(C)C)cn2c1C)CC[C@@H](c1ccc(F)cc1)O3 | 158 nM | – |
| Cc1nc2c3c(c(C(=O)N(C)C)cn2c1Br)CC[C@@H](c1ccccc1)O3 | 6310 nM | – |
| CCc1c(C)nc2c3c(c(C(=O)N(C)C)cn12)CC[C@@H](c1ccccc1)O3 | 1260 nM | – |
| Cc1nc2c3c(c(C(=O)N(C)C)cn2c1C)CC[C@@H](c1ccccc1F)O3 | 79.4 nM | – |
| Cc1nc2c3c(c(C(=O)NC4CC4)cn2c1C)CC[C@@H](c1ccccc1)O3 | 100 nM | – |
| Cc1nc2c3c(c(C(=O)N(C)C)cn2c1C)CC[C@@H](c1ccccc1)O3 | 200 nM | – |
| Cc1nc2c3c(c(C(=O)N4CCC4)cn2c1C)CC[C@@H](c1ccccc1)O3 | 50.1 nM | – |
| CC(=O)c1c(C)nc2c3c(c(C(=O)N(C)C)cn12)CC[C@@H](c1ccccc1)O3 | – | inactive |
| Cc1ccccc1C1CCc2c(C(=O)N(C)C)cn3c(C)c(C)nc3c2O1 (racemic) | 200 nM | – |
| CON(C)C(=O)c1cn2c(C)c(C)nc2c2c1CCC(c1ccccc1)O2 (racemic) | 398 nM | – |
| Cc1nc2c3c(c(C4=NCCO4)cn2c1C)CCC(c1ccccc1)O3 (racemic) | 794 nM | – |

More lines, main results first:

| IC50 | SMILES | Activity |
| --- | --- | --- |
| 7940 nM | Cc1nc2c3c(c(C(=O)N(C)C)cn2c1CO)CC[C@@H](c1ccccc1)O3 | – |
| 251 nM | Cc1ccccc1[C@H]1CCc2c(C(=O)N(C)C)cn3c(C)c(C)nc3c2O1 | – |
| 12600 nM | Cc1nc2c3c(c(C(=O)N(C)C)cn2c1Br)CCC(c1ccccc1)O3 (racemic) | – |
| 398 nM | Cc1nc2c3c(c(C(=O)N(C)C)cn2c1C)CCC(c1ccc(F)cc1)O3 (racemic) | – |
| 251 nM | Cc1nc2c3c(c(C(=O)Nc4ccccc4)cn2c1C)CCC(c1ccccc1)O3 (racemic) | – |
| 1000 nM | CNC(=O)c1cn2c(C)c(C)nc2c2c1CCC(c1ccccc1)O2 (racemic) | – |

system: not listed separately; assay: Distribution coefficient, log D of the compound; type: physicochemical; settings: octanol/water
Method in brief: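 Distribution between 1-octanol and aqueous KCl measured by potentiometric titration over pH 2.0-11.0 at 25 °C.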

| SMILES | logD |
| --- | --- |
| Cc1ccccc1C1CCc2c(C(=O)N(C)C)cn3c(C)c(C)nc3c2O1 (racemic) | 2.76 |
| CON(C)C(=O)c1cn2c(C)c(C)nc2c2c1CCC(c1ccccc1)O2 (racemic) | 2.6 |

Results, then the compound that gave them:

| logD | SMILES |
| --- | --- |
| 3.2 | Cc1nc2c3c(c(C(=O)N(C)C)cn2c1Br)CCC(c1ccccc1)O3 (racemic) |
| 2.78 | Cc1nc2c3c(c(C(=O)N(C)C)cn2c1C)CCC(c1ccc(F)cc1)O3 (racemic) |
| 5 | Cc1nc2c3c(c(C(=O)Nc4ccccc4)cn2c1C)CCC(c1ccccc1)O3 (racemic) |
| 2.8 | CNC(=O)c1cn2c(C)c(C)nc2c2c1CCC(c1ccccc1)O2 (racemic) |
